Measured values taken from ChEMBL document CHEMBL1149450, “Synthesis and cytotoxic evaluation of new derivatives of the marine alkaloid variolin B” (2006).

Legend:
Type in all cases: functional
LNCaP = test: Inhibition of growth against LnCAP cells after 72 hrs exposure; conditions: Homo sapiens
Outline: (§1)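 Human tumour cells seeded at 5 × 10^3 per well in RPMI and allowed to attach for 18 h in drug-free medium. Compounds added in DMSO:H2O (3:7) for 72 h of continuous exposure. Cells fixed with cold TCA (60 min, 4 °C), stained with 0.4% SRB in 1% acetic acid (10 min, RT), and bound dye solubilised in Tris. OD read at 490 nm. GI50 calculated from 100 × [(T − T0)/(C − T0)] = 50, using control, test and time-zero ODs.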

IGROV-1 [1] = test: Inhibition of growth against IGROV cells after 72 hrs exposure; conditions: Homo sapiens, IGROV-1, 72 h; outline: as §1
DU-145 = test: Inhibition of growth against DU145 cells after 72 hrs exposure; conditions: Homo sapiens, DU-145, 72 h; outline: as §1
SK-MEL-28 = test: Inhibition of growth against MEL28 cells after 72 hrs exposure; conditions: Homo sapiens, SK-MEL-28, 72 h; outline: as §1
PANC-1 = test: Inhibition of growth against PANC1 cells after 72 hrs exposure; conditions: Homo sapiens, PANC-1, 72 h; outline: as §1
LoVo [2] = test: Inhibition of growth against LoVo cells after 72 hrs exposure; conditions: Homo sapiens; outline: as §1
LoVo [3] = test: Inhibition of growth against LoVo-Dox cells after 72 hrs exposure; conditions: Homo sapiens; outline: as §1
SK-BR-3 = test: Inhibition of growth against SKBR3 cells after 72 hrs exposure; conditions: Homo sapiens, SK-BR-3, 72 h; outline: as §1
IGROV-1 [4] = test: Inhibition of growth against IGROV-ET cells after 72 hrs exposure; conditions: Homo sapiens, IGROV-1, 72 h; outline: as §1
HMEC = test: Inhibition of growth against HMEC1 cells after 72 hrs exposure; conditions: Homo sapiens; outline: as §1
SK-OV-3 = test: Inhibition of growth against SKOV3 cells after 72 hrs exposure; conditions: Homo sapiens, SK-OV-3, 72 h; outline: as §1
HT-29 = test: Inhibition of growth against HT29 cells after 72 hrs exposure; conditions: Homo sapiens, HT-29, 72 h; outline: as §1
A549 = test: Inhibition of growth against A549 cells after 72 hrs exposure; conditions: Homo sapiens, A549, 72 h; outline: as §1
K562 = test: Inhibition of growth against K562 cells after 72 hrs exposure; conditions: Homo sapiens, K562, 72 h; outline: as §1
HeLa [5] = test: Inhibition of growth against HeLa-Apl cells after 72 hrs exposure; conditions: Homo sapiens; outline: as §1
HeLa [6] = test: Inhibition of growth against HeLa cells after 72 hrs exposure; conditions: Homo sapiens; outline: as §1

SMILES	GI50 (LNCaP)	GI50 (DU-145)	GI50 (SK-MEL-28)	GI50 (PANC-1)	GI50 (LoVo [2])	GI50 (LoVo [3])	GI50 (SK-BR-3)	GI50 (SK-OV-3)	GI50 (HT-29)	GI50 (A549)	GI50 (K562)	GI50 (HeLa [5])	GI50 (HeLa [6])	GI50 (IGROV-1 [1])	GI50 (IGROV-1 [4])	GI50 (HMEC)
COc1ccnc2c1cc1cc(-c3ccnc(N)n3)nc(NCc3ccccc3)n12	16 µM	25.2 µM	25.2 µM	25.2 µM	14.4 µM	11 µM	25.2 µM	25.2 µM	25.2 µM	25.2 µM	25.2 µM	–	–	15.1 µM	25.2 µM	15 µM
Nc1nccc(-c2cc3c(-c4ccnc(N)n4)c4c(O)ccnc4n3c(NCc3ccccc3)n2)n1	21.7 µM	21.7 µM	21.7 µM	21.7 µM	21.7 µM	21.7 µM	21.7 µM	21.7 µM	21.7 µM	21.7 µM	21.7 µM	–	–	21.7 µM	9.9 µM	21.7 µM
Nc1nccc(-c2cc3cc4c(O)ccnc4n3c(NCc3ccccc3)n2)n1	12.9 µM	26.1 µM	24.4 µM	26.1 µM	8.74 µM	6.76 µM	13.1 µM	19 µM	25.1 µM	14.1 µM	26.1 µM	–	–	4.46 µM	12.9 µM	6.31 µM
COc1ccnc2c1c(-c1ccnc(N)n1)c1cc(-c3ccnc(N)n3)nc(NCc3ccccc3)n12	18.6 µM	21 µM	21 µM	19.9 µM	21 µM	21 µM	8.24 µM	–	21 µM	21 µM	21 µM	3.68 µM	3.03 µM	21 µM	21 µM	–
Nc1nccc(-c2cc3c(-c4ccnc(N)n4)c4c(O)ccnc4n3c(N)n2)n1	26.9 µM	26.9 µM	26.9 µM	26.9 µM	26.9 µM	26.9 µM	14.8 µM	–	26.9 µM	26.9 µM	26.9 µM	26.9 µM	26.9 µM	26.9 µM	26.9 µM	–

Stronger by GI50 (LNCaP), values ahead:

GI50 (LNCaP)	GI50 (DU-145)	GI50 (SK-MEL-28)	GI50 (PANC-1)	GI50 (LoVo [2])	GI50 (LoVo [3])	GI50 (SK-BR-3)	GI50 (SK-OV-3)	GI50 (HT-29)	GI50 (A549)	GI50 (K562)	GI50 (HeLa [5])	GI50 (HeLa [6])	SMILES	GI50 (IGROV-1 [1])	GI50 (IGROV-1 [4])	GI50 (HMEC)
2.37 µM	2.38 µM	4.42 µM	3.97 µM	3.62 µM	3.46 µM	2.13 µM	0.72 µM	3.44 µM	3.38 µM	3.36 µM	–	–	COc1ccnc2c1c(-c1ccnc(N)n1)c1cc(C(=O)NCCN(C)C)nc(NCc3ccccc3)n12	2.8 µM	2.05 µM	0.46 µM
9.13 µM	4.74 µM	4.12 µM	17.7 µM	13.6 µM	3.05 µM	2.79 µM	–	18.7 µM	18.7 µM	4.78 µM	3.88 µM	4.52 µM	CN(C)Cc1cnc2c(c1O)c(-c1ccnc(N)n1)c1cc(-c3ccnc(N)n3)nc(NCc3ccccc3)n12	4.03 µM	3.56 µM	–
0.05 µM	0.89 µM	1.2 µM	1.68 µM	0.8 µM	1.02 µM	0.85 µM	1.21 µM	2.85 µM	0.98 µM	1.55 µM	–	–	Nc1nccc(-c2c3c(O)ccnc3n3c(N)nccc23)n1 [VARIOLIN B]	1.14 µM	1.28 µM	0.27 µM
5.28 µM	34.1 µM	3.41 µM	21.8 µM	34.1 µM	34.1 µM	31.9 µM	–	34.1 µM	34.1 µM	9.24 µM	8.86 µM	6.14 µM	Nc1nccc(-c2cc3cc4c(O)ccnc4n3c(N)n2)n1 [7-ISOVARIOLIN B]	27.9 µM	31.9 µM	–
